Consider six molecules from ChEMBL document CHEMBL1212842, “Substrate specificity and inhibitory study of human airway trypsin-like protease” (Bioorg Med Chem, 2010).

Where a SMILES comes first, the peptide text is derived from it. [ ]: non-standard residue; d: D form. The star is where a group is joined. NH(3-CONH2-4-NO2-Ph) = NC(=O)c1cc(N*)ccc1[N+](=O)[O-]; AMC = Cc1cc(=O)oc2cc(N*)ccc12; 2Abz = Nc1ccccc1C(=O)O; Boc = CC(C)(C)OC(=O)*

The species named for series [1] is Bos taurus. Description: Activity at bovine trypsin by FRET assay.
The species named for series [2] is Bos taurus. Description: Ratio of Kcat to Km for bovine trypsin by FRET assay.
The species named for series [3] is Homo sapiens. Put plainly: Activity at human tryptase by FRET assay.
The species entered for series [4] is Homo sapiens. Description: Ratio of Kcat to Km for human tryptase by FRET assay.
For series [5], the target named is T1, Suppressor of tumorigenicity 14 protein (Homo sapiens, UniProt Q9Y5Y6).
T1 sequence (Q9Y5Y6 whole entry): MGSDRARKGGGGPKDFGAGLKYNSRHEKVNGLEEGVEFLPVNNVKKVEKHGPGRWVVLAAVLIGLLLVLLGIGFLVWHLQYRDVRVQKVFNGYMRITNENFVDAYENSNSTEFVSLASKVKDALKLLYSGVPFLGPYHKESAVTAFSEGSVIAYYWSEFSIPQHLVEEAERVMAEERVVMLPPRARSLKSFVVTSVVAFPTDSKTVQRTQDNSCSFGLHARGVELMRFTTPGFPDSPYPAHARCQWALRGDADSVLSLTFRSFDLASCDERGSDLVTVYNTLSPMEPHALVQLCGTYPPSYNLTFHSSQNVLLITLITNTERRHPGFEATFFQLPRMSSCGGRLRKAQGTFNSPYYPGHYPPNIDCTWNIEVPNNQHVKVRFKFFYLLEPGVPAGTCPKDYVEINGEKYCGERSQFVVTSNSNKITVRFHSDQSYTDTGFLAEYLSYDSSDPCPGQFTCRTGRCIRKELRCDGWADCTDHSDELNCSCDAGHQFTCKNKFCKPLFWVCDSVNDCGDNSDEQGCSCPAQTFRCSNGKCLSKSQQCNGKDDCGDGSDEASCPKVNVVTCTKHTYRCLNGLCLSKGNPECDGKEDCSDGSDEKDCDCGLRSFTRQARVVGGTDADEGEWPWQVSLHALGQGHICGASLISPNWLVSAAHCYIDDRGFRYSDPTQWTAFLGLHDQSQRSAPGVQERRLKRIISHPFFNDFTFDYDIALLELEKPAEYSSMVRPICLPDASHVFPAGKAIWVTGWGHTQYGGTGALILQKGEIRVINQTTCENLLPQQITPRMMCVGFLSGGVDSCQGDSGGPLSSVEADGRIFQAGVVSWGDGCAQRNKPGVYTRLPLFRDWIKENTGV
Put plainly: Inhibition of human matriptase by FRET assay.

The nature of series [6]: Inhibition of human tryptase by FRET assay.
Series [7] in a line: Inhibition of bovine trypsin by FRET assay. Further details: species or system Bos taurus.
In series [8] the target is T2, Transmembrane protease serine 11D (Homo sapiens, UniProt O60235).
T2 sequence (O60235 whole entry): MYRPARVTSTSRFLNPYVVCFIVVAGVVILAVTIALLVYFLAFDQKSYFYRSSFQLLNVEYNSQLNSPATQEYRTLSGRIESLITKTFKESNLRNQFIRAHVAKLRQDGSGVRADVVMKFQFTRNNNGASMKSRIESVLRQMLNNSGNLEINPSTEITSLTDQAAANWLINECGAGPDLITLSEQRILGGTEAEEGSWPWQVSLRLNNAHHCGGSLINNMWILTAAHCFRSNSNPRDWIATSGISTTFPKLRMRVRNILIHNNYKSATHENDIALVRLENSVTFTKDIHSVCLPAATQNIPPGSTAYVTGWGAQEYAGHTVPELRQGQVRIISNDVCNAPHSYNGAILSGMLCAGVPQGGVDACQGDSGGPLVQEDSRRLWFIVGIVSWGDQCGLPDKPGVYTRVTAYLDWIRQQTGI
Put plainly: Inhibition of human HAT by FRET assay. Put shortly: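 Inhibitor at increasing concentrations (0–100 nM) was preincubated for 60 min with enzyme (20 nM) in Tris-HCl, pH 7.8. Chromogenic substrate (1.8–100 µM) was then added and absorbance was followed over time. For HAT, the substrate was an ABZ/ANB-labelled tetrapeptide. Ki was calculated from the initial velocities of hydrolysis.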

Substrate in series [9]: N=C(N)NCCC[C@H](NC(=O)c1ccccc1N)C(=O)N[C@@H](CCC(N)=O)C(=O)N[C@@H](CC(=O)O)C(=O)N[C@@H](CCCNC(=N)N)C(=O)Nc1ccc([N+](=O)[O-])c(C(N)=O)c1
Description: (§1) Ratio of Kcat to Km for human matriptase by FRET assay.

Substrate in series [10]: N=C(N)NCCC[C@H](NC(=O)c1ccccc1N)C(=O)N[C@@H](CCC(N)=O)C(=O)N[C@@H](CC(=O)O)C(=O)N[C@@H](CCCCN)C(=O)Nc1ccc([N+](=O)[O-])c(C(N)=O)c1
Described as §1.

Substrate in series [11]: Cc1cc(=O)oc2cc(NC(=O)[C@H](CCCNC(=N)N)NC(=O)[C@H](CO)NC(=O)[C@H](Cc3ccccc3)NC(=O)OC(C)(C)C)ccc12
Described as §1.

Substrate in series [12]: N=C(N)NCCC[C@H](NC(=O)c1ccccc1N)C(=O)N[C@@H](CCC(N)=O)C(=O)N[C@@H](CC(=O)O)C(=O)N[C@@H](CCCNC(=N)N)C(=O)Nc1ccc([N+](=O)[O-])c(C(N)=O)c1
Description: (§2) Activity at human matriptase by FRET assay.

Substrate in series [13]: N=C(N)NCCC[C@H](NC(=O)c1ccccc1N)C(=O)N[C@@H](CCC(N)=O)C(=O)N[C@@H](CC(=O)O)C(=O)N[C@@H](CCCCN)C(=O)Nc1ccc([N+](=O)[O-])c(C(N)=O)c1
The description is as §2.

Substrate in series [14]: Cc1cc(=O)oc2cc(NC(=O)[C@H](CCCNC(=N)N)NC(=O)[C@H](CO)NC(=O)[C@H](Cc3ccccc3)NC(=O)OC(C)(C)C)ccc12
The description is as §2.

Substrate in series [15]: N=C(N)NCCC[C@H](NC(=O)c1ccccc1N)C(=O)N[C@@H](CCC(N)=O)C(=O)N[C@@H](CC(=O)O)C(=O)N[C@@H](CCCNC(=N)N)C(=O)Nc1ccc([N+](=O)[O-])c(C(N)=O)c1
Put plainly: (§3) Activity at human HAT by FRET assay.

Substrate in series [16]: N=C(N)NCCC[C@H](NC(=O)c1ccccc1N)C(=O)N[C@@H](CCC(N)=O)C(=O)N[C@@H](CC(=O)O)C(=O)N[C@@H](CCCCN)C(=O)Nc1ccc([N+](=O)[O-])c(C(N)=O)c1
The description is as §3.

Substrate in series [17]: Cc1cc(=O)oc2cc(NC(=O)[C@H](CCCNC(=N)N)NC(=O)[C@H](CO)NC(=O)[C@H](Cc3ccccc3)NC(=O)OC(C)(C)C)ccc12
The description is as §3.

Substrate in series [18]: N=C(N)NCCC[C@H](NC(=O)c1ccccc1N)C(=O)N[C@@H](CCC(N)=O)C(=O)N[C@@H](CC(=O)O)C(=O)N[C@@H](CCCNC(=N)N)C(=O)Nc1ccc([N+](=O)[O-])c(C(N)=O)c1
Description: (§4) Ratio of Kcat to Km for human HAT by FRET assay.

Substrate in series [19]: N=C(N)NCCC[C@H](NC(=O)c1ccccc1N)C(=O)N[C@@H](CCC(N)=O)C(=O)N[C@@H](CC(=O)O)C(=O)N[C@@H](CCCCN)C(=O)Nc1ccc([N+](=O)[O-])c(C(N)=O)c1
The series is described as §4.

Substrate in series [20]: Cc1cc(=O)oc2cc(NC(=O)[C@H](CCCNC(=N)N)NC(=O)[C@H](CO)NC(=O)[C@H](Cc3ccccc3)NC(=O)OC(C)(C)C)ccc12
The description is as §4.

Take `Cc1cc(=O)oc2cc(NC(=O)[C@H](CCCNC(=N)N)NC(=O)[C@H](CO)NC(=O)[C@H](Cc3ccccc3)NC(=O)OC(C)(C)C)ccc12` (Boc-Phe-Ser-Arg-{AMC}): the figures for the Michaelis-Menten constant (Km) in the series filed under Bos taurus [1] and in the series filed under Homo sapiens [3] were 16.5 µM and 19.4 µM, respectively. For the same molecule, the kcat in the series listed under Bos taurus [1] came to 72.3 ×10⁻¹ /s; in the series listed under Homo sapiens [3], 53.6 ×10⁻¹ /s. In addition, the kcat/Km in the series listed under Bos taurus [2] amounted to 442 ×10³ /M/s; in the series filed under Homo sapiens [4], 276 ×10³ /M/s.
With `N=C(N)NCCC[C@H](NC(=O)c1ccccc1N)C(=O)N[C@@H](CCC(N)=O)C(=O)N[C@@H](CC(=O)O)C(=O)N[C@@H](CCCCN)C(=O)Nc1ccc([N+](=O)[O-])c(C(N)=O)c1` (H-[2Abz]RQDK-{NH(3-CONH2-4-NO2-Ph)}), the results for the Km in the series listed under Bos taurus [1] and in the series listed under Homo sapiens [3] were 1840 µM and 269 µM, respectively. The kcat amounted to 0.8 ×10⁻¹ /s in the series filed under Bos taurus [1] and 11.8 ×10⁻¹ /s in the series filed under Homo sapiens [3]. Further, the values for the kcat/Km in the series filed under Bos taurus [2] and in the series listed under Homo sapiens [4] were 0.1 ×10³ /M/s and 6.7 ×10³ /M/s, respectively.
Consider `N=C(N)NCCC[C@H](NC(=O)[C@H](CC(=O)O)NC(=O)[C@H](CCC(N)=O)NC(=O)[C@H](CCCNC(=N)N)NC(=O)c1ccccc1N)C(=O)O` (H-[2Abz]RQDR-OH), for which the Ki in series [5] turned out to be 973 nM; in series [6], 2130 nM; in [7] it was 3930 nM; in series [8] it was 54.3 nM.
On to `N=C(N)NCCC[C@H](NC(=O)c1ccccc1N)C(=O)N[C@@H](CCC(N)=O)C(=O)N[C@@H](CC(=O)O)C(=O)N[C@@H](CCCNC(=N)N)C(=O)Nc1ccc([N+](=O)[O-])c(C(N)=O)c1` (H-[2Abz]RQDR-{NH(3-CONH2-4-NO2-Ph)}), for which the figures for the Michaelis constant (Km) in the series filed under Bos taurus [1] and in the series listed under Homo sapiens [3] were 1120 µM and 155 µM, respectively. Further, the kcat in the series listed under Bos taurus [1] is 1.4 ×10⁻¹ /s; in the series listed under Homo sapiens [3], 42.2 ×10⁻¹ /s. Further, the kcat/Km in the series listed under Bos taurus [2] was 0.2 ×10³ /M/s; in the series filed under Homo sapiens [4], 27.4 ×10³ /M/s.

B1: Suppressor of tumorigenicity 14 protein (Homo sapiens), Q9Y5Y6 (protein)
chain: MGSDRARKGGGGPKDFGAGLKYNSRHEKVNGLEEGVEFLPVNNVKKVEKHGPGRWVVLAAVLIGLLLVLLGIGFLVWHLQYRDVRVQKVFNGYMRITNENFVDAYENSNSTEFVSLASKVKDALKLLYSGVPFLGPYHKESAVTAFSEGSVIAYYWSEFSIPQHLVEEAERVMAEERVVMLPPRARSLKSFVVTSVVAFPTDSKTVQRTQDNSCSFGLHARGVELMRFTTPGFPDSPYPAHARCQWALRGDADSVLSLTFRSFDLASCDERGSDLVTVYNTLSPMEPHALVQLCGTYPPSYNLTFHSSQNVLLITLITNTERRHPGFEATFFQLPRMSSCGGRLRKAQGTFNSPYYPGHYPPNIDCTWNIEVPNNQHVKVRFKFFYLLEPGVPAGTCPKDYVEINGEKYCGERSQFVVTSNSNKITVRFHSDQSYTDTGFLAEYLSYDSSDPCPGQFTCRTGRCIRKELRCDGWADCTDHSDELNCSCDAGHQFTCKNKFCKPLFWVCDSVNDCGDNSDEQGCSCPAQTFRCSNGKCLSKSQQCNGKDDCGDGSDEASCPKVNVVTCTKHTYRCLNGLCLSKGNPECDGKEDCSDGSDEKDCDCGLRSFTRQARVVGGTDADEGEWPWQVSLHALGQGHICGASLISPNWLVSAAHCYIDDRGFRYSDPTQWTAFLGLHDQSQRSAPGVQERRLKRIISHPFFNDFTFDYDIALLELEKPAEYSSMVRPICLPDASHVFPAGKAIWVTGWGHTQYGGTGALILQKGEIRVINQTTCENLLPQQITPRMMCVGFLSGGVDSCQGDSGGPLSSVEADGRIFQAGVVSWGDGCAQRNKPGVYTRLPLFRDWIKENTGV
As to B1, the kcat/Km was determined as 98.4 ×10³ /M/s in [9], 23.1 ×10³ /M/s in series [10] and 356 ×10³ /M/s in series [11]. The Km in series [12] was determined as 68.5 µM; in series [13], 70.6 µM; in [14], 12.1 µM. For the same molecule, the kcat in series [12] amounted to 67.4 ×10⁻¹ /s; in [13], 16.3 ×10⁻¹ /s; in series [14] it was 42.8 ×10⁻¹ /s.

B2: Transmembrane protease serine 11D (Homo sapiens), O60235 (protein)
chain: MYRPARVTSTSRFLNPYVVCFIVVAGVVILAVTIALLVYFLAFDQKSYFYRSSFQLLNVEYNSQLNSPATQEYRTLSGRIESLITKTFKESNLRNQFIRAHVAKLRQDGSGVRADVVMKFQFTRNNNGASMKSRIESVLRQMLNNSGNLEINPSTEITSLTDQAAANWLINECGAGPDLITLSEQRILGGTEAEEGSWPWQVSLRLNNAHHCGGSLINNMWILTAAHCFRSNSNPRDWIATSGISTTFPKLRMRVRNILIHNNYKSATHENDIALVRLENSVTFTKDIHSVCLPAATQNIPPGSTAYVTGWGAQEYAGHTVPELRQGQVRIISNDVCNAPHSYNGAILSGMLCAGVPQGGVDACQGDSGGPLVQEDSRRLWFIVGIVSWGDQCGLPDKPGVYTRVTAYLDWIRQQTGI
Take B2: the Km in series [15] worked out at 25.4 µM; in series [16], 12.3 µM; in [17] it was 43.6 µM. Besides, the results for the kcat in series [15], in series [16] and in [17] were 115 ×10⁻¹ /s, 24.1 ×10⁻¹ /s and 25.4 ×10⁻¹ /s, respectively. The figures for the kcat/Km in [18], in [19] and in series [20] were 454 ×10³ /M/s, 195 ×10³ /M/s and 58.2 ×10³ /M/s, respectively.

A word on the Km: it is the substrate concentration at which the rate is half of its maximum. The term Ki denotes a measure of affinity in units of concentration, obtained from inhibition or displacement. Higher therefore signals a looser hold on the target.
